Source: PubChem (several laboratories)
Rows were chosen to be rich in hits. Some 3.7% of all compounds tested hit in one or more screens of this group.
EP2 antag = blocks the human prostaglandin E2 receptor EP2 | P43116 | C6 glioma cells expressing human EP2, cAMP TR-FRET; cells stimulated with saturating PGE2 | inhibition, % at 25 µM | hit rate 0.52% among 260,000 | AID 1422;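 active means percent inhibition above 40 after rounding to a whole number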;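 further: rat C6 glioma host cells with rolipram phosphodiesterase inhibitor present; the protocol text gives 20 µM as final concentration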
CHO parental Ca = counter-screen for OX1R antagonists: effect in parental CHO cells; parental CHO-K1, ATP-induced calcium, Fluo-8 fluorescence; hit rate 0.63% among 330,000; AID 463079; inhibition, % at 5.6 µM;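 active means inhibition above that plate's mean sample inhibition plus 3 SD, cut at about 26% in these data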
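Assay system – parental CHO cells · Reagent – ATP stimulus · Detection – intracellular calcium via Fluo-8 no-wash fluorescent dye · Evaluation – percent inhibition of ATP-evoked calcium rise, normalized to controls · Controls – ATP wells versus no-ATP DMSO wells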
GPR7 antag = antagonists of human GPR7 (neuropeptides B/W receptor 1) | hit rate 1.1% among 290,000 | P48145 | inhibition, % at 4.4 µM | GPR7-expressing cells, fluorescence antagonist assay; in the data active means inhibition above about 16%, passing the limit was not always enough;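 further: cells stimulated with the agonist NPW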
EP2 mod = EP2 receptor (human) modulation. hit rate 0.83% among 260,000. EP2-expressing cells, cAMP HTRF FRET, PGE2 co-stimulation. P43116. induction, % at 25 µM. AID 940;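 active means compounds whose cAMP rise, as percent of the full-agonist control response, exceeds 60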;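 further: rat C6 glioma line stably carrying human EP2 under a CMV promoter; the protocol text gives 20 µM as final concentration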
OX1R antag-1 = antagonists of human orexin 1 receptor (OX1R). inhibition, % at 6.6 µM. OX1R-expressing cells, FRET antagonist read-out. AID 485270. hit rate 1.8% among 330,000. O43613; in the data active means inhibition mostly above about 38%, no sharp cut-off; inactive means mostly below about 40%
Target sequence (O43613 whole entry, looked up): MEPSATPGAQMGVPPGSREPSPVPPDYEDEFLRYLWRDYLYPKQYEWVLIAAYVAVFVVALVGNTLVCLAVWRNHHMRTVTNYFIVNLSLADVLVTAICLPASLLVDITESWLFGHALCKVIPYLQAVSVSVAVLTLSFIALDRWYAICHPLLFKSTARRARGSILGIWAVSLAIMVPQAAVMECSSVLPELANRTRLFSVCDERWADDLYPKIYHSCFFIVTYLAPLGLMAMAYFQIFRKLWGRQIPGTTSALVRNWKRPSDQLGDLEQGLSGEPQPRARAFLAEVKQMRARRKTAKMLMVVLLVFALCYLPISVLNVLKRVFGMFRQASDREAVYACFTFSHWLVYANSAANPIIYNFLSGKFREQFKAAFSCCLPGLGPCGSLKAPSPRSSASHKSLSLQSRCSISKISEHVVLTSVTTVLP
OX1R antag-2 = blocks the human orexin 1 receptor | O43613 | CHO/OX1R cells, Fluo-8 calcium fluorescence, orexin A | inhibition, % at 5 µM | hit rate 0.43% among 330,000;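 active means inhibition above its plate's threshold, mean inhibition of all tested compounds on the plate plus 3 SD, cut at about 37% in these data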
OX1R HTRF confirm = confirmation of human orexin 1 receptor antagonists, HTRF format | OX1R-expressing cells, HTRF antagonist assay | hit rate 49% among 1,800 | shares compounds with OX1R antag-1 | inhibition, % at 6.6 µM; in the data active means inhibition above about 55%;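 further: CHO cells expressing OX1R stimulated with orexin A at about EC80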
CHO-K1 HTRF = signal in parental CHO-K1 cells, OX1R antagonist counter-screen | shares compounds with OX1R antag-1 | HTRF counterscreen | inhibition, % at 6.6 µM | hit rate 48% among 1,800; in the data active means inhibition above about 17%
Hits are given with their value; 0 = inactive; - = no result given.

SMILES	EP2 antag	CHO parental Ca	GPR7 antag	EP2 mod	OX1R antag-1	OX1R antag-2	OX1R HTRF confirm	CHO-K1 HTRF
CC(C)(C)OC(=O)C[C@H]1C/C=C\C[C@@H](CC(=O)N(CCO)Cc2ccccc2)C(=O)NC[C@H](c2ccccc2)OC1=O	-	0	-	-	0	0	-	-
O=C(O)c1cccc(NC2=C(n3nnc4ccccc43)C(=O)c3ccccc3C2=O)c1	0	0	0	0	148.5	0	94.3	95.3
CS(=O)(=O)N1CCCC(C(=O)Nc2ccccc2F)C1 (stereo unspecified)	-	0	0	-	0	0	-	-
O=c1[nH]c(=O)c2nc(-c3ccc(Cl)cc3)cnc2[nH]1	0	0	0	0	77	0	0	68
COc1ccc(CCNC(=O)C(C)OC(=O)c2cccs2)cc1OC (stereo unspecified)	-	0	0	-	0	0	-	-
CC(=O)c1c(C)[nH]c(C(=O)NCc2ccccc2)c1C	0	0	0	0	0	0	-	-
O=C(Nc1ccc(NC(=O)c2cccs2)cn1)c1ccccc1	0	0	0	0	0	0	-	-
Cc1c2c(nc3ccccc13)CCC(C)C2 (stereo unspecified)	0	0	0	0	0	0	-	-
Cc1cc(C)n2[nH]c(=O)c(N=Nc3ccccc3)c2n1	0	0	0	0	188	0	0	86
NC(=O)CC(NC(=O)Cc1cccc2ccccc12)c1ccc(NCCN2CCCC2)c([N+](=O)[O-])c1 (stereo unspecified)	-	0	0	-	84	0	0	0
Cc1ccc(C(C)C)c(OCCNC(=O)c2ccccc2O)c1	-	0	0	-	0	0	-	-
CCCc1cc(=O)oc2cc(OCC(=O)NCC3CCC(C(=O)O)CC3)ccc12 (stereo unspecified)	-	0	0	-	0	0	-	-
COc1ccc(/C=C2\OC(=O)c3c(OC)cccc32)cc1OC	-	0	0	0	78	0	66	0
Cc1ccc(C(=O)/C=C2\NCC(C)NC2=O)cc1 (stereo unspecified)	0	0	0	0	77.9	0	0	18.1
COc1ccccc1C(=O)Oc1ccc2c(c1)O/C(=C\c1ccncc1)C2=O	0	0	0	0	77.8	0	0	0
N#CCCn1c2ccccc2c2nc3ccccc3nc21	0	0	0	0	77.1	0	83.5	0
COc1ccc(NC(=O)c2cccnc2)c([N+](=O)[O-])c1	0	0	0	0	123	0	0	0
COc1ccc(NC(=O)C2CCCCN2S(=O)(=O)c2ccc(F)cc2)cc1 (stereo unspecified)	0	0	0	0	87	0	0	0
Cc1cc(C)c2c(c1)[C@@H]1C=CC[C@@H]1[C@H](c1ccc(S(=O)(=O)N3CCOCC3)cc1)N2	0	0	0	0	0	0	-	-
CNC(=S)Nc1ccc(C)c(NC(=S)NC)c1	0	0	0	0	0	0	-	-
CCOC(=O)N1CCN(Cc2cn[nH]c2-c2cccc3ccccc23)CC1	0	0	0	0	0	0	-	-
NC(=O)CC(NC(=O)Cc1cccc2ccccc12)c1ccc(NCCN2CCCCC2)c([N+](=O)[O-])c1 (stereo unspecified)	-	0	0	-	0	0	-	-
O=C(NNC(=O)c1ccc([N+](=O)[O-])o1)c1ccccc1	0	0	0	0	136	0	59	64
CC(=O)O[C@H]1CC[C@@]2(C)C(C[C@@H](OC(C)=O)[C@]3(C)C2CC[C@@]2(C)[C@H](c4ccoc4)OC(=O)[C@H]4O[C@]423)C1(C)C (stereo partly specified)	0	-	-	0	-	-	-	-
COc1ccc(Nc2ncnc3c2oc2ccccc23)cc1	0	0	0	0	83	0	62	0
SMILES	EP2 antag	CHO parental Ca	GPR7 antag	EP2 mod	OX1R antag-1	OX1R antag-2	OX1R HTRF confirm	CHO-K1 HTRF
CC(C)N(C(=O)Nc1ccc2nsnc2c1)C(C)C	0	0	0	0	143	0	0	31
CC(C)CC(=O)Nc1ccc(C(=O)CN2C(=O)NC3(CCOc4ccccc43)C2=O)cc1 (stereo unspecified)	-	0	-	-	0	0	-	-
Cc1ccnc(Sc2ccc([N+](=O)[O-])cn2)n1	0	0	0	0	77.1	0	70.8	70.8
CCOC(=O)N1CCN(C(=O)c2cccc(S(=O)(=O)Nc3ccc(OC)cc3)c2)CC1	-	0	-	-	0	0	-	-
COC(=O)c1c(-c2ccc(OC)cc2)sc2cc3c(cc12)OCO3	-	0	-	-	0	0	-	-
CCC(=O)NC1=C(Nc2ccc(N)cc2)C(=O)c2ccccc2C1=O	-	0	0	-	82	0	71	121
CC1CCCC(C)N1C(=O)c1cc(-c2ccco2)on1 (stereo unspecified)	-	0	0	-	0	0	-	-
O=C(Nc1cccnc1)c1ccc([N+](=O)[O-])o1	-	0	0	-	79	0	58	88
C=CCSc1nnc2c(n1)OC(c1cccnc1)Nc1ccccc1-2 (stereo unspecified)	0	0	0	0	77.6	0	0	0
C[C@H](CCC(=O)O)[C@H]1CC[C@H]2[C@@H]3[C@H](O)C[C@@H]4C[C@H](O)CC[C@]4(C)[C@H]3C[C@H](O)[C@]12C	0	0	0	-	0	0	-	-
CS(=O)(=O)Nc1nc2ccc(S(C)(=O)=O)cc2s1	0	-	-	0	-	-	-	-
Cc1ccc2nc(SCC(=O)c3ccc(O)cc3O)[nH]c2c1	0	0	0	0	81	0	79	0
COc1ccc(OCCN2CCN(Cc3ccnc(N4CCCC4)n3)CC2)cc1	0	-	-	0	-	-	-	-
COc1cccc(/C=C2/SC(=S)N(CC(=O)NNC(=O)c3ccccc3OC)C2=O)c1	-	0	0	-	86.0	0	96.2	0
O=[N+]([O-])c1ccc(N/N=C2\CC3CC=CC23)c([N+](=O)[O-])c1 (stereo unspecified)	0	0	0	0	82	0	0	19
O=C(O)CCCCCNc1ccc2nsnc2c1[N+](=O)[O-]	0	0	0	0	117	0	74	112
CC(=O)N1C(=O)c2cccc3cccc(c23)C(=O)N1C(C)=O	0	0	0	0	116	0	0	65
Cc1ccsc1C(=O)OCC(=O)Nc1nnc(-c2ccccc2)o1	-	0	-	-	78.2	0	0	0
O=C(Nc1cc(S(=O)(=O)N2CCCCC2)ccc1O)c1ccccc1NS(=O)(=O)c1ccc(F)c(F)c1	0	0	0	0	83	0	0	0
O=C(Nc1ncccn1)c1cc([N+](=O)[O-])cc([N+](=O)[O-])c1	0	0	0	0	107	0	58	72
CCOc1ccccc1NC(=O)CSc1nnc2ccc(-c3ccncc3)nn12	0	0	0	0	0	0	-	-
CC1=NN(C(N)=S)C(=O)C1N=Nc1ccccc1C (stereo unspecified)	0	0	0	0	96.0	0	0	17.1
O=C(COc1ncnc2cc([N+](=O)[O-])ccc12)NCCc1ccc(Cl)cc1	0	0	0	0	0	0	-	-
[O-][n+]1onc2c1CCc1nnc(-c3ccccc3)cc1-2	0	0	0	0	150.9	0	0	69.6
Cn1ccnc1Sc1cc(NCCCO)c([N+](=O)[O-])c2nonc12	0	0	0	0	83	0	0	78
COc1ccc(NC(=S)Nc2ccc3nc(C)c(C)nc3c2)cc1	0	0	0	0	0	0	-	-
O=c1ccnc(Sc2ncccc2[N+](=O)[O-])[nH]1	0	0	0	0	92.1	0	0	47.2
